“Also recorded” adds a separate entry of the source.
Experiments:
[1] = cited from earlier work
DU145 cells [2] = test: Apoptosis assay, Annexin V-FITC/Propidium Iodide flow cytometry; type: cell-based; details: 24 h
Procedure, shortened: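 DU145 cells in six-well plates were treated 24 h at 37 °C with vehicle, test compound (3, 10, 30 μM) or silibinin reference (30 μM). Cells were harvested, washed in ice-cold PBS, stained with an Annexin V-FITC apoptosis kit and analysed by flow cytometry. Data are mean ± SD of three individual experiments.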

DU145 cells [3] = test: Cell cycle assay, propidium iodide flow cytometry; type: cell-based; details: DU145, 24 h
Procedure, shortened: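 DU145 cells were treated 24 h after plating with increasing test compound concentrations (3, 10, 30 μM) or silibinin (30 μM), and harvested 24 h later. They were PBS-washed, fixed in ice-cold 70% ethanol for ≥24 h, rewashed in room-temperature PBS and stained with propidium iodide plus RNase-A (30 min, 37 °C). Flow cytometry followed. Data are mean ± SD of three experiments.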

SMILES | Solubility in H2O [1] | induction of apoptosis (in words) (DU145 cells [2]; DU145, 3, 10 and 30 μM) | ability to promote DU145 cell apoptosis relative to silibinin (DU145 cells [2]; DU145, same concentration of 30 μM) | effect on cell cycle (in words) (DU145 cells [3])
COc1cc(C2Oc3cc([C@H]4Oc5cc(O)cc(O)c5C(=O)[C@@H]4O)ccc3OC2CO)ccc1O (stereo partly shown) [Silibinin] | less than 0.4 mg/L | – | – | –
COc1cc(C2Oc3cc(C4Oc5cc(O)cc(O)c5C(=O)C4OC(=O)CCC(=O)O[C@H]4O[C@@H](CO)C(O)[C@@H](O)[C@@H]4O)ccc3OC2CO)ccc1O (stereo partly drawn) [Compound 15, 5,7-Dihydroxy-2-[3-(4-hydroxy-3-methoxyphenyl)-2-(hydroxymethyl)-2,3-dihydrobenzo[b][1,4]dioxin-6-yl]-4-oxochroman-3-yl [(2R,3S,4R,6S)-3,4,5-trihydroxy-6-(hydroxymethyl)tetrahydro-2H-pyran-2-yl] succinate] | – | induced apoptosis in DU145 cells; also recorded: markedly induced cell apoptosis in a dose-dependent manner | approximately 2 times | arrested cell cycle at G2/M phase; also recorded: blocked the tumor cells in G2/M -phase progression

Source: article PMC10349574 (Drug Design, Development and Therapy, 2023)
